ChEMBL document CHEMBL1128681, “Studies on the monoamine oxidase (MAO)-catalyzed oxidation of phenyl-substituted 1-methyl-4-phenoxy-1,2,3,6-tetrahydropyridine derivatives: factors contributing to MAO-A and MAO-B selectivity” (J Med Chem, 1995)

Assays:
[1] = biological target: T1, Amine oxidase [flavin-containing] B (Bos taurus, UniProt P56560); test: Ratio of catalytic constant and Michaelis-Menten constant for MAO-B.; details: cattle
T1 sequence (P56560 whole entry): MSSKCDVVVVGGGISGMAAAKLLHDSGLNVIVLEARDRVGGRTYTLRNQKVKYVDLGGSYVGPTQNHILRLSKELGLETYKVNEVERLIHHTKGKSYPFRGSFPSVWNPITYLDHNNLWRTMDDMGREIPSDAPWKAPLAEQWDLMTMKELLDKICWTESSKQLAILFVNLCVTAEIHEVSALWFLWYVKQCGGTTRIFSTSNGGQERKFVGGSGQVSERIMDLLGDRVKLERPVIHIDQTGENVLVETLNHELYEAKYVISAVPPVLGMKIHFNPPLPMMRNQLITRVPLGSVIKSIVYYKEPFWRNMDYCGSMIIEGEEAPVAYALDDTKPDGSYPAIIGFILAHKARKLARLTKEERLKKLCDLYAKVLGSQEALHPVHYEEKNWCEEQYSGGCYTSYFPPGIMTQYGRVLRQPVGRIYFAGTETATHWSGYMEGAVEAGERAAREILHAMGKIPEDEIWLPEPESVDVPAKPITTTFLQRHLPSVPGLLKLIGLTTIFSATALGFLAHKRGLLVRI
Summary of the method: (§1)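 MAO-B at 0.08 μM final; activity was calibrated with MPTP at 30 °C and the preparation was stored at –15 °C. Substrate range 100–2000 μM in 100 mM sodium phosphate pH 7.4, with spectrophotometric initial oxidation rates. KM and kcat derived from double-reciprocal plots, and kcat/KM calculated from them.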

[2] = biological target: T2, Monoamine oxidase B (amine oxidase [flavin-containing] B) (Bos taurus, UniProt P56560); test: (§2) Michaelis-Menten constant for Monoamine oxidase B catalyzed oxidation (KM).; details: cattle; summary of the method: as §1
T2 sequence (P56560 whole entry): T1 sequence (P56560 whole entry)

[3] = biological target: T3, Monoamine oxidase A (amine oxidase [flavin-containing] A) (Homo sapiens, UniProt P21397); test: Michaelis-Menten constant for Monoamine oxidase A catalyzed oxidation (Km)
T3 sequence (P21397 whole entry): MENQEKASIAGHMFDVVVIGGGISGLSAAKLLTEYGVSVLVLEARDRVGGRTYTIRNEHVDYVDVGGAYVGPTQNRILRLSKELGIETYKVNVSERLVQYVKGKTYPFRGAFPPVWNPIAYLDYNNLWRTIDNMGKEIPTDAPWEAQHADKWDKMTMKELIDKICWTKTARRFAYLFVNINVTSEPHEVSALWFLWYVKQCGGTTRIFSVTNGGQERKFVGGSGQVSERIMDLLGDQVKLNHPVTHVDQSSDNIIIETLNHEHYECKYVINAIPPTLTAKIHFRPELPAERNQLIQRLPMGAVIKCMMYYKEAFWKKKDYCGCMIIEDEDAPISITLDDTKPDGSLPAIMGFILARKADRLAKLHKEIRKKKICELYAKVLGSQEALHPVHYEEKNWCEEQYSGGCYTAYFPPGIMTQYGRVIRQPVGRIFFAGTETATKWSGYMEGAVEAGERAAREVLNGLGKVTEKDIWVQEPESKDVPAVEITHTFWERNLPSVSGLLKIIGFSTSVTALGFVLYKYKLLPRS
Summary of the method: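 MAO-A preparation, viscous, diluted with 3 volumes of phosphate buffer just before use; activity standardised with kynuramine at 30 °C. Substrates as oxalate salts at 100–2000 μM final in 100 mM sodium phosphate, pH 7.4, with 0.16 μM MAO-A. Initial oxidation rates were followed spectrophotometrically, and Km came from double-reciprocal plots.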

[4] = biological target: T4, Amine oxidase [flavin-containing] A (Homo sapiens, UniProt P21397); test: Kinetic value evaluated as catalyzed oxidation (kcat).
T4 sequence (P21397 whole entry): T3 sequence (P21397 whole entry)
Summary of the method: (§3)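 kcat from initial oxidation rates, read by spectrophotometer, with test compounds at 100–2000 μM final in 100 mM sodium phosphate pH 7.4, using 0.16 μM MAO-A or 0.08 μM MAO-B. kcat and KM came from double-reciprocal plots. Repeat determinations were made on selected substrates at different times.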

[5] = biological target: T1, Amine oxidase [flavin-containing] B; test: Kinetic value evaluated as catalyzed oxidation rate (kcat).; details: cattle; summary of the method: as §3
[6] = biological target: T4, Amine oxidase [flavin-containing] A; test: Ratio of catalytic constant and Michaelis-Menten constant for MAO-A.
Summary of the method: (§4)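 MAO-A at 0.16 μM final, raised to 0.32 μM for one slowly oxidized substrate. The MAO-A preparation was diluted with 3 volumes of phosphate buffer just before use, and its activity was re-checked bimonthly with kynuramine at 30 °C. Substrates at 100–2000 μM in 100 mM sodium phosphate pH 7.4; initial rates by spectrophotometry. kcat and KM from double-reciprocal plots; kcat/KM as their ratio.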

[7] = biological target: T1, Amine oxidase [flavin-containing] B; test: as §2; details: cattle; summary of the method: as §1
[8] = biological target: T4, Amine oxidase [flavin-containing] A; test: Michaelis-Menten constant for Monoamine oxidase A-catalyzed oxidation (KM).; summary of the method: as §4

`CN1CC=C(c2ccccc2)CC1` was tested, and the “k cat/Km” value [1] was 23850 M⁻¹ s⁻¹, the Km [2] was 191 µM and the Km [3] was 654 µM. For the same molecule, the k cat [4] was 0.517 s⁻¹, the k cat [5] was 4.55 s⁻¹ and the “k cat/Km” value [6] was 783 M⁻¹ s⁻¹.
In the case of `CN1CC=C(Oc2ccc(-c3ccccc3)cc2)CC1`, the “k cat/Km” value [1] was 6050 M⁻¹ s⁻¹, the Km [7] was 284 µM and the Km [8] was 101 µM. For the same molecule, the k cat [4] was 2.88 s⁻¹, the k cat [5] was 1.72 s⁻¹ and the “k cat/Km” value [6] was 28500 M⁻¹ s⁻¹.
`CN1CC=C(Oc2ccccc2)CC1` was tested, and the “k cat/Km” value [1] was 69180 M⁻¹ s⁻¹, the Km [7] was 58 µM and the Km [8] was 55 µM. For the same molecule, the k cat [4] was 2.17 s⁻¹, the k cat [5] was 4.02 s⁻¹ and the “k cat/Km” value [6] was 39320 M⁻¹ s⁻¹.
